Test results: ChEMBL document CHEMBL1127749 (J Med Chem, 1994)

Experiments:
[1] = biological target: Muscarinic acetylcholine receptor; assay: In vitro binding affinity for muscarinic receptor by displacing [3H]quinuclidinyl benzilate binding on rat brain homogenate; format: tissue-based
Outline: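 Two concentration–response curves, five concentrations covering 3 decades, triplicates. IC50 estimated from hand-drawn log concentration–response curves and converted to Ki with Cheng–Prusoff equation.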

[2] = biological target: Muscarinic acetylcholine receptor; assay: In vitro binding affinity for muscarinic receptor by displacing [3H]quinuclidinyl benzilate binding on rat brain stem homogenate.; format: tissue-based
Outline: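 Two full curves, five test concentrations over 3 decades in triplicate. Hand-drawn log curves gave IC50; Ki by Cheng–Prusoff.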

[3] = biological target: T1, Muscarinic acetylcholine receptor M1 (Rattus norvegicus, UniProt P08482); assay: In vitro binding affinity for muscarinic M1 receptor by displacing [3H]pirenzepine binding on rat brain homogenate.; format: tissue-based
T1 sequence (P08482 whole entry): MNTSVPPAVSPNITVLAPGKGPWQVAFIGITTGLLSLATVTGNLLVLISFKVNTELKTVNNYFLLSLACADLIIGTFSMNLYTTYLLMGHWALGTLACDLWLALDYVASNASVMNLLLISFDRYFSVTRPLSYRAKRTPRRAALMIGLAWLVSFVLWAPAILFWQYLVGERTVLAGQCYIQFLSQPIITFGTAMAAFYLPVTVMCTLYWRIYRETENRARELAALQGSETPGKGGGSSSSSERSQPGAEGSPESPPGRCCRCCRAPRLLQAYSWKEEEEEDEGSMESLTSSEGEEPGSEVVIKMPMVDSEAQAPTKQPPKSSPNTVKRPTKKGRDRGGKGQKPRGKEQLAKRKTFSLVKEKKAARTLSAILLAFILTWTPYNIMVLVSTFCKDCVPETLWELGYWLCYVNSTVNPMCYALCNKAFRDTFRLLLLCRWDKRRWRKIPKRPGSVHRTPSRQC
Outline: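 Two complete curves, five test concentrations spanning 3 decades, each in triplicate. IC50 read from hand-drawn log concentration–response curves, converted to Ki by Cheng–Prusoff.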

Rattus norvegicus [4] = species on record: Rattus norvegicus; assay: Ratio of binding affinity at [3H]quinuclidinyl benzilate binding on rat brain homogenate to [3H]- Oxotremorine-M binding on rat brain homogenate; format: functional
Outline: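 Ago ratio computed as Ki from [³H]QNB binding to whole rat brain homogenate divided by Ki from [³H]oxotremorine-M binding to whole rat brain homogenate.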

[5] = biological target: Muscarinic acetylcholine receptor; assay: In vitro binding affinity for muscarinic receptor by displacing [3H]oxotremorine-M binding on rat brain homogenate.; format: tissue-based
Outline: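 Duplicate full curves of five drug concentrations over 3 decades, triplicate points. IC50 taken from hand-drawn log curves; Ki via Cheng–Prusoff.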

Rattus norvegicus [6] = species on record: Rattus norvegicus; assay: Ratio of binding affinity at [3H]quinuclidinyl benzilate binding on rat brain stem homogenate to [3H]pirenzepine binding on rat brain homogenate

Row | Structure (SMILES) | Ki [1] [nM] | Ki [2] [nM] | Ki [3] [nM] | Ratio (Rattus norvegicus [4]) | Ki [5] [nM] | Ratio (Rattus norvegicus [6])
1 | CCn1ncc(C2CCCNC2)n1 (racemic) | 530 | 280 | 260 | 48 | 11 | 1.1
2 | C=CCn1ncc(C2=CCCN(C)C2)n1 | 43 | 32 | 6.3 | 9.1 | 4.7 | 5.1
3 | C#CCn1ncc(C2CCCNC2)n1 (single isomer, unassigned; (+)) | 230 | 30 | 170 | – | 5.2 | –
4 | C#CCn1ncc(C2CCCNC2)n1 (racemic) | 320 | 130 | 84 | – | 2.5 | –
5 | C#CCn1nnc(C2CCCNC2)n1 (racemic) | – | – | 260 | – | 31 | –
6 | C=Cn1ncc(C2=CCCN(C)C2)n1 | – | – | 40 | – | 33 | –
7 | CCn1nnc(C2CCCNC2)n1 (racemic) | – | – | 1100 | – | 230 | –
8 | CCCCn1ncc(C2=CCCN(C)C2)n1 | 48 | 37 | 13 | 19 | 2.5 | 2.8
9 | CN1CCCC(c2nnn(C)n2)C1 (racemic) | – | – | 4800 | – | 1200 | –
10 | CCn1nncc1C1=CCCN(C)C1 | – | – | 1700 | – | 318 | –
11 | CCn1cc(C2=CCCN(C)C2)nn1 | – | – | 770 | – | 990 | –
12 | CCCCCCn1nnc(C2=CCCN(C)C2)n1 | 100 | 220 | 32 | 1.9 | 52 | 6.9
13 | C#CCn1ncc(C2=CC(C)CNC2)n1 (stereo not given) | – | – | 30 | – | 31 | –
14 | C#CCn1ncc(C2CCCNC2)n1 (stereo in doubt; (-)-15c) | 270 | – | 140 | – | 7.8 | –
15 | Cn1nnc(C2CCCNC2)n1 (racemic) | – | – | 2300 | – | 33 | –

Now from value to compound:

Row | Ki [1] [nM] | Ki [2] [nM] | Ki [3] [nM] | Ratio (Rattus norvegicus [4]) | Ki [5] [nM] | Ratio (Rattus norvegicus [6]) | Structure (SMILES)
16 | – | – | 24000 | – | 5400 | – | CN1CCC=C(c2nnnn2C)C1
17 | – | – | 1400 | – | 340 | – | CCCCN1CCC=C(c2nnn(CC)n2)C1
18 | – | – | 140 | – | 78 | – | CCN1CCC=C(c2nnn(CC)n2)C1
19 | 250 | 130 | 100 | 51 | 4.9 | 1.3 | CCCCn1ncc(C2=CCCNC2)n1
20 | 230 | 100 | 44 | 51 | 4.5 | 2.3 | C#CCn1nnc(C2=CCCN(C)C2)n1
21 | – | – | 180 | – | 69 | – | CC1C=C(c2nnn(C)n2)CNC1 (stereo not given)
22 | – | – | 270 | – | 300 | – | CCn1nnc(C2=CCCN(C(C)C)C2)n1
23 | 81 | 220 | 37 | 16 | 5 | 5.9 | CCCCn1nnc(C2=CCCN(C)C2)n1
24 | – | – | 960 | – | 570 | – | CC1=C(c2nnn(C)n2)CNCC1
25 | 140 | 46 | 21 | 11 | 13 | 2.2 | C=CCn1nnc(C2=CCCN(C)C2)n1
26 | 530 | 270 | 84 | 6.2 | 85 | 3.2 | CC(C)n1nnc(C2=CCCN(C)C2)n1
27 | 100 | 180 | 57 | 36 | 2.8 | 3.2 | CCCn1nnc(C2=CCCN(C)C2)n1
28 | – | – | 900 | – | 180 | – | CC1CC=C(c2nnn(C)n2)CN1 (stereo not given)
29 | – | – | 900 | – | 450 | – | CCCN1CCC=C(c2nnn(CC)n2)C1
30 | – | – | 1350 | – | 4.5 | – | Cn1nnc(C2=CCCNC2)n1
